The test system of the data set is MS2 coat protein. In words: apparent Kd, MS2 coat protein; higher = weaker binding; RNA-MaP array. The gist of the method:
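RNA designs were transcribed from sequenced DNA templates on an Illumina sequencing chip and then incubated at room temperature with fluorescently labeled MS2 coat protein at 1.5 nM to 3 μM, with or without input ligand, in Tris-HCl pH 7.5 buffer containing KCl, MgCl2, BSA, DTT, tRNA and Tween20. Incubation lasted 0.8–1.5 h at the lowest protein concentrations and 10–20 min at the highest. Apparent Kd is the median of binding-curve fits made for each cluster. Designs measured on fewer than 10 clusters were excluded.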

Where [1] appears, read: designed as: ON switch for flavin mononucleotide, no ligand.
Where [2] appears, read: ligand present: flavin mononucleotide, designed as: ON switch for flavin mononucleotide.
Where [3] appears, read: designed as: OFF switch for flavin mononucleotide, no ligand.
The mark [4] stands for this setting: ligand present: flavin mononucleotide, designed as: OFF switch for flavin mononucleotide.
[5] abbreviates: designed as: OFF switch for theophylline, no ligand.
The mark [6] stands for this setting: ligand present: theophylline, designed as: OFF switch for theophylline.
Setting [7] is: designed as: ON switch for tryptophan, no ligand.
Where [8] appears, read: ligand present: tryptophan, designed as: ON switch for tryptophan.
Setting [9] is: designed as: OFF switch for tryptophan, no ligand.
[10] abbreviates: ligand present: tryptophan, designed as: OFF switch for tryptophan.

With “AGGAUCCAGGAGAAGGCAACUGUAGUUUGGCAUUGAGGAUAUCCAAAGACCCGCUAGAUAGGAGCACAUGAGGAUCACCCAUGU”, the “apparent Kd” value by setting is: under setting [1], 35.5 nM; under setting [2], 19.1 nM.
“GCAAAUGCUGAGAAGGUGAUGAAUAACUCCUCGAUGUAACUUGACAUGAGGAUCACCCAUGUCAUCAAGGAUAUCAAAGUGAAC”: the “apparent Kd” value is, setting by setting: under setting [3], 9.54 nM; under setting [4], 16.2 nM.
Regarding “UUGAGAGGACAGAAGGUUGGGCUCUUGAUCUACGCGCGCGACAUGAGGAUCACCCAUGUGCUUCCAAAGGAUAUGUCACUCGCA”, the “apparent Kd” value is 138 nM under setting [1] and 44.8 nM under setting [2].
As for “UACGAGUAAGGAUAUACACUGACCCAAAGAGUACAGAAAAUGUAGAAGGUACAUGAGGAUCACCCAUGUAGGUG”, the “apparent Kd” value under setting [3] was 85.2 nM and the “apparent Kd” value under setting [4] was 94.3 nM.
Consider “GUGCAAAACCAGAAGGGACAUUAAAGGGUAAAGUCAGGAUAUGGCACAUGAGGAUCACCCAUGUAGACUAGACGCGUUAUUUUC”, for which the “apparent Kd” value reads like this: under setting [1], 9.99 nM; under setting [2], 9.11 nM.
Take “CCAGCCCUUCUAGAUACCAGCUUUCAAUAUAAGACAACUCACAUGAGGAUCACCCAUGUUAGCCCUUGGCAGCUAAGAUCCACAA”: the “apparent Kd” value under setting [5] worked out at 52.1 nM and the “apparent Kd” value under setting [6] was 57.3 nM.
Take “GCAAAGAAAGCAGUGUAAACAUGAGGAUCACCCAUGUGAUGGAGAAGGUAUAGGCUGGUCGUAUAUAAGGAUAUCCUAAGCAAA”: the “apparent Kd” value reads like this: under setting [1], 18.6 nM; under setting [2], 17.6 nM.
On the same counts, the results for “GGUACUCUGUACUAACAUGAGGAUCACCCAUGUAGGCAAACUCAGGAUAUAUUGAACACACCUAGAUAGAAGGGAGUUCGUGAU” are 11.2 nM and 9.66 nM.
Turning to “UCGGAAAAGAAAGGAUAUCGCAUGGAUUGUUGUCGAGAAGGUUCAAAUCGACAUGAGGAUCACCCAUGUCGAGUCCAUACUCCU”, the “apparent Kd” value runs as follows: under setting [1], 76 nM; under setting [2], 53.7 nM.
For the sequence “CCCUCCAGAACGGCCGCCACUAAAGGGUUGUGUGCGACUCCGGAACAUGAGGAUCACCCAUGUCUUAGGACCGGGUUCCCUUCUA”, the “apparent Kd” value worked out at 62 nM under setting [7] and 56.5 nM under setting [8].
As for “GCGACUCUCGUGAAGCGACAUGAGGAUCACCCAUGUAACACUAGAAGGAGGCACGAUACGAUGUCCUAGGAUAUAGACACGGCU”, the “apparent Kd” value runs as follows: under setting [3], 27.8 nM; under setting [4], 26.4 nM.
As to “GCAACAUGUUCAGGAUAUACGCUACAAACUCGUGUAGAAGGGAAGGAUACAAUUACAUGAGGAUCACCCAUGUGUUAUCCGAUU”, the “apparent Kd” value runs as follows: under setting [1], 23.7 nM; under setting [2], 20.8 nM.
As for “AUCACUGUGAAAGAUACCAGCGCCCUACCUAUCUUCUGUUACAUGAGGAUCACCCAUGUUCGCCCUUGGCAGCUUGAGAUGGAUC”, the “apparent Kd” value amounted to 49 nM under setting [5] and 70.6 nM under setting [6].
For the sequence “AGGAACGAAGGAUAUGAUGAAUAGUACAUGAGGAUCACCCAUGUGGCCACCUUAGACAUCUCAGAAGGACGAUACU”, the “apparent Kd” value under setting [3] was 33.6 nM and the “apparent Kd” value under setting [4] came out at 25.1 nM.
Regarding “UGACUGGUCGGAGGAUAUGGCAACACGUUUUCGCCAGAAGGCCGACAUGAGGAUCACCCAUGUGGGACACUAGGGCGACUUCCU”, the “apparent Kd” value is, setting by setting: under setting [3], 166 nM; under setting [4], 35.8 nM.
In the same order, the values of “UGUGGAACGGAAGGAUAUGGUCACCGAUGGUCUCCAGAAGGUCCGGGUGACCGAACAAUACAUGAGGAUCACCCAUGUAGCAAA” are 7 nM and 6.84 nM.
As for “GUCGUCACAGGAUAUACAUGAGGAUCACCCAUGUUCCCGUGUAAAUGGGUUGUGUUAGGUAGAAGGGUGCACGC”, the “apparent Kd” value came out at 17.4 nM under setting [3] and 27.8 nM under setting [4].
In the case of “AUGAGCUGAGGAUAUAUUAACCUGUACAUGAGGAUCACCCAUGUAGCGUGUAGAGUGAGAAUAGAAGGCAGACAUC”, the “apparent Kd” value under setting [3] turned out to be 17.2 nM and the “apparent Kd” value under setting [4] was 12.8 nM.
On to “CAAUAUUUCCAGAAGGGCAAGCUAACACCAACUGCAGGAUAUGGUUUCAUACAACAUGAGGAUCACCCAUGUGGCACAGGUUCC”, for which the “apparent Kd” value came out at 18.6 nM under setting [1] and 17.2 nM under setting [2].
On the same counts, the results for “CAAACAUUAUCAGGAUAUGUGCAAGAUCCGACAUGAGGAUCACCCAUGUUGCGGCAUCUCGGUUGACAGAAGGGAUCAUCGCCU” are 11.2 nM and 10.1 nM.
As to “UUUAAGAGAGGAUAUGUAGAAUAUAACAUGAGGAUCACCCAUGUACAGAGUGUUAAAGUCACAGAAGGCUCCAUGU”, the “apparent Kd” value under setting [3] stood at 27.5 nM and the “apparent Kd” value under setting [4] is 20.6 nM.
As for “GGACGGUGGUGAGGAUAUUGUCACAUGAGGAUCACCCAUGUCGUCUGGGAGCGGACUCCUCGGUCCAAGAAGGCACGACCAGCC”, the “apparent Kd” value under setting [3] came to 246 nM and the “apparent Kd” value under setting [4] was found to be 431 nM.
On the same counts, the results for “GACAGGACGACAUGAGGAUCACCCAUGUGUUAGCGUGGAUAGCAGGAUAUAUUAUUUAGACUCGGAUAGAAGGGCUCGGACCUA” are 18.3 nM and 14.5 nM.
As for “AAAUACAUGAGGAUCACCCAUGUCAAUAAUCGAGGACCGGUACGGCCGCCACUCGAUCGGCCAAGAAAAUGAAAGAUGAUCUCUA”, the “apparent Kd” value reads like this: under setting [7], 26.9 nM; under setting [8], 30.7 nM.
As to “CACUGACAUGAGGAUCACCCAUGUAUGCUCGACCAAGGAUAUUGAUCAGACAAGCAUACGCAAGAAGGUGGUGAGA”, the “apparent Kd” value runs as follows: under setting [1], 222 nM; under setting [2], 105 nM.
As for “AUGUCCUAAACGGCCGCCACUUACAUGAGGAUCACCCAUGUUUACCGAUAUGGUUGUUGCUUUCCAAGGACCGGGUUUAAUCUGC”, the “apparent Kd” value came to 12.7 nM under setting [9] and 13.5 nM under setting [10].
“GCGACAUGAGGAUCACCCAUGUGCCUCGUGUUAUUCUCUUUAAGAAGGAACGGGUAGCUCUAUUGUUAGGAUAUUAAUGGAAUU”: the “apparent Kd” value runs as follows: under setting [3], 689 nM; under setting [4], 724 nM.
With “AAUAAGAGCUCGGAUACCAGCGAAAACAGGCACAUGAGGAUCACCCAUGUUAACGCACUGCGCCCUUGGCAGCCGCACGUGUGUC”, the “apparent Kd” value is, setting by setting: (designed as: ON switch for theophylline, no ligand) 25.1 nM; (ligand present: theophylline, designed as: ON switch for theophylline) 12 nM.
For “AGAAGCUAAUCCGGCUCAUACAUGAGGAUCACCCAUGUUUUCAGAAGGGAGUCCGUCGCACCGACUCAGGAUAUGAUUCAAGAA”, the “apparent Kd” value by setting is: under setting [1], 15.6 nM; under setting [2], 21.8 nM.
For “GGAAUGUGAGGAUAUAGGUGACCAAUACAAAACACAAAGAUCUAGAAGGCACAUGAGGAUCACCCAUGUAUACG”, the “apparent Kd” value is, setting by setting: under setting [3], 19.9 nM; under setting [4], 17.9 nM.
In the case of “UCGUCAUUGAACAGCACAUGAGGAUCACCCAUGUUUAGAUCUAGAAGGCCUUUCUCGAAGACCCAGGAGGAUAUAGUGAAGUGG”, the “apparent Kd” value reads like this: under setting [3], 21.8 nM; under setting [4], 18.7 nM.
For the sequence “AAUACAAAACAUGAGGAUCACCCAUGUCCCGAGACUAAACUAAGAAGGUGACCAACCAAAAGGGUCAAGGAUAUUAGGAUCUAU”, the “apparent Kd” value is, setting by setting: under setting [1], 28.9 nM; under setting [2], 13.4 nM.
Turning to “UGCAGAGAUUGAGGAUAUGUAGUCGAACAUGAGGAUCACCCAUGUUUGGUCCUUCUACACACGGCACAGAAGGCAAGAAAGAGC”, the “apparent Kd” value is, setting by setting: under setting [3], 15.1 nM; under setting [4], 24.3 nM.
On the same counts, the results for “UCUUCCCGCUUAGGAUAUCUUGCUAAUUUGUGUAGAGAAGGAAGUGUAAACAUGAGGAUCACCCAUGUGGCCUCCAGAUAAAGC” are 12.1 nM and 14.9 nM.
In the same order, the values of “GCUUGCUCAGAGGAUAUAGUUUCAACCACUCUACUAGAAGGCUGUACAUGAGGAUCACCCAUGUCCUUAAUCUC” are 22.6 nM and 23.7 nM.
As to “UUUGAGGCAGGAUAUAACAUCUUUGACAUGAGGAUCACCCAUGUGGUGUCCCGGUUUUAAUUAGAAGGGCCAGGCU”, the “apparent Kd” value runs as follows: under setting [3], 692 nM; under setting [4], 727 nM.
On the same counts, the results for “GAGAGAUAAGGAUAUCCACAACGGGACAUGAGGAUCACCCAUGUACCCUCAUUCCUCGCAGGAGAAGGUAUCAUGU” are 22.4 nM and 44.3 nM.
In the case of “UUCCUUGUCGAGAAGGAAUGGCACUUGAGGCGAUUAGGAUAUCGAUACAUGAGGAUCACCCAUGUUGUGUCUCAUAGUAUGACA”, the “apparent Kd” value is 12 nM under setting [3] and 12.4 nM under setting [4].
On the same counts, the results for “UCGAACGGGCAAGGAUAUCGAAGAUCCAAAAUUCGAGAAGGUGCAUGUGAUCGUCCGGUGUCACAUGAGGAUCACCCAUGUCAA” are 354 nM and 179 nM.
In the case of “UAACUCAAGUAACAGGAUAUGAGUGCGGAUACAUGAGGAUCACCCAUGUUGACGAUAACCGGACAACAGAAGGGUACCUAACUUGG”, the “apparent Kd” value was 33.5 nM under setting [1] and 22.2 nM under setting [2].
For the sequence “UAGAGCCAGUCGGCCGCCACUCUCCAUAUGUGAGCCUUUAAGUUCUACAUGAGGAUCACCCAUGUGAGGACCGGGACCGAAUCUA”, the “apparent Kd” value came out at 60.3 nM under setting [9] and 80.7 nM under setting [10].
For “AUACCAUCCCAAGGAUAUGUUACCUAGACAUGAGGAUCACCCAUGUGAGAUUAGAGCUGUCGCGUACAGAAGGUGGUGAUGACA”, the “apparent Kd” value runs as follows: under setting [3], 25.3 nM; under setting [4], 28.1 nM.
On the same counts, the results for “GAGGUAACGUAGAAGGCGAGGGCAAUACCUGUUCGAGGAUAUACUAUUAGACAUGAGGAUCACCCAUGUGGAGAUUGAUCGUCA” are 241 nM and 339 nM.
As to “ACAUCUUGUACGGCCGCCACUAACAGAUUCAGCGUCGGAGCCAACUACAUGAGGAUCACCCAUGUUAGGACCGGGUACUGUCCAC”, the “apparent Kd” value under setting [9] is 17.7 nM and the “apparent Kd” value under setting [10] was found to be 34.9 nM.
For “GGACAUGAGGAUCACCCAUGUGGGAUCCACUACGGUCACGCUAGAAGGGAUGUGGGUGGCCGAUAUCAGGAUAUAGCAGUUUAG”, the “apparent Kd” value reads like this: under setting [3], 381 nM; under setting [4], 189 nM.
In the same order, the values of “CUAAGAUAAGAAGGAUAUAAAACAUGAGGAUCACCCAUGUAAAAGUACAUCACACUACAAAUGGAUUAGAAGGUCUUAAUAACC” are 10.2 nM and 8.47 nM.
Consider “GAACAUGAGGAUCACCCAUGUAGACGCAGGCUAAUAGAAUCGAGAAGGGCUAUAUGGGAACGCCAGCAGGAUAUCGGAGGUCAA”, for which the “apparent Kd” value is 84 nM under setting [1] and 49.1 nM under setting [2].
